Assay results taken from ChEMBL document CHEMBL3739290, “Thioxo-dihydroquinazolin-one Compounds as Novel Inhibitors of Myeloperoxidase” (ACS Med Chem Lett, 2015).
Calls of active or inactive are those of the source. The calls are words filed in the database; no cut-off is given here.

What was measured:
Myeloperoxidase = biological target: T1, Myeloperoxidase (Homo sapiens, UniProt P05164); assay: Inhibition of human recombinant myeloperoxidase by amplex red assay
T1 sequence (P05164 whole entry): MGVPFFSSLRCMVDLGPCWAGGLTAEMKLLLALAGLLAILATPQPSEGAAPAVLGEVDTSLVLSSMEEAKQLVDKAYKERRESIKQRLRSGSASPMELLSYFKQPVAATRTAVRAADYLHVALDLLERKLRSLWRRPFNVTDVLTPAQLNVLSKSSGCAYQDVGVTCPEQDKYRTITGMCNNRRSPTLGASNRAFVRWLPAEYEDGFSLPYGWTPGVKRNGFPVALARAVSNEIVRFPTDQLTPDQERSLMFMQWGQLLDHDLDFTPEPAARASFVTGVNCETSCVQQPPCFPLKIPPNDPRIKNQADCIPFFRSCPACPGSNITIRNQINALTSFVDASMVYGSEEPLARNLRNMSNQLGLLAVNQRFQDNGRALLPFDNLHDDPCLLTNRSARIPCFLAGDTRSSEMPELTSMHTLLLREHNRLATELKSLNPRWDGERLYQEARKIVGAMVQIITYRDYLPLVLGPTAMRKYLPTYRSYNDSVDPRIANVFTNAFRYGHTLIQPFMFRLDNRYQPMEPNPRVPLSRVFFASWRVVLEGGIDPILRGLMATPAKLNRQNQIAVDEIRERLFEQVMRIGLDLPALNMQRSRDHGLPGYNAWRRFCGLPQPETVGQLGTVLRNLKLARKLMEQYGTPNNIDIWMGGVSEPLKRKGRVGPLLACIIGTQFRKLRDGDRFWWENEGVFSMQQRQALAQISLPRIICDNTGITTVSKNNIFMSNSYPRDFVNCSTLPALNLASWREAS

[1] = biological target: T2, Xanthine dehydrogenase/oxidase (Homo sapiens, UniProt P47989); assay: Inhibition of xanthine oxidase (unknown origin) assessed as superoxide generation measured for 20 mins by luminescence analysis using 50 uM xanthine as a substrate
Procedure, shortened: (§1)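 Xanthine/xanthine oxidase served as the oxidant source to check for assay interference. The buffer and pH matched the MPO Amplex Red assay. Inhibitors were tested over a range up to 100 μM.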

Armoracia rusticana = assay: Inhibition of horseradish peroxidase by amplex red assay
Procedure, shortened: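 Interference counter-screen: the Amplex Red peroxidase assay was run with HRP (20 nM) in place of human MPO, across a range of compound concentrations. Points are the mean ± SEM of three determinations.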

[2] = biological target: T2, Xanthine dehydrogenase/oxidase; assay: Inhibition of xanthine oxidase (unknown origin) assessed as superoxide generation upto 100 uM measured for 20 mins by luminescence analysis using 50 uM xanthine as a substrate; settings: read-out: Imax; procedure, shortened: as §1
[3] = biological target: T3, Myeloperoxidase (Homo sapiens) (UniProt P05164); settings: 100 uM
T3 sequence (whole entry): T1 sequence (P05164 whole entry)

[4] = biological target: T3, Myeloperoxidase (Homo sapiens); settings: 6 uM
[5] = Solubility of compound in water by nephelometry; assay type: physicochemical

T2 sequence (P47989 whole entry): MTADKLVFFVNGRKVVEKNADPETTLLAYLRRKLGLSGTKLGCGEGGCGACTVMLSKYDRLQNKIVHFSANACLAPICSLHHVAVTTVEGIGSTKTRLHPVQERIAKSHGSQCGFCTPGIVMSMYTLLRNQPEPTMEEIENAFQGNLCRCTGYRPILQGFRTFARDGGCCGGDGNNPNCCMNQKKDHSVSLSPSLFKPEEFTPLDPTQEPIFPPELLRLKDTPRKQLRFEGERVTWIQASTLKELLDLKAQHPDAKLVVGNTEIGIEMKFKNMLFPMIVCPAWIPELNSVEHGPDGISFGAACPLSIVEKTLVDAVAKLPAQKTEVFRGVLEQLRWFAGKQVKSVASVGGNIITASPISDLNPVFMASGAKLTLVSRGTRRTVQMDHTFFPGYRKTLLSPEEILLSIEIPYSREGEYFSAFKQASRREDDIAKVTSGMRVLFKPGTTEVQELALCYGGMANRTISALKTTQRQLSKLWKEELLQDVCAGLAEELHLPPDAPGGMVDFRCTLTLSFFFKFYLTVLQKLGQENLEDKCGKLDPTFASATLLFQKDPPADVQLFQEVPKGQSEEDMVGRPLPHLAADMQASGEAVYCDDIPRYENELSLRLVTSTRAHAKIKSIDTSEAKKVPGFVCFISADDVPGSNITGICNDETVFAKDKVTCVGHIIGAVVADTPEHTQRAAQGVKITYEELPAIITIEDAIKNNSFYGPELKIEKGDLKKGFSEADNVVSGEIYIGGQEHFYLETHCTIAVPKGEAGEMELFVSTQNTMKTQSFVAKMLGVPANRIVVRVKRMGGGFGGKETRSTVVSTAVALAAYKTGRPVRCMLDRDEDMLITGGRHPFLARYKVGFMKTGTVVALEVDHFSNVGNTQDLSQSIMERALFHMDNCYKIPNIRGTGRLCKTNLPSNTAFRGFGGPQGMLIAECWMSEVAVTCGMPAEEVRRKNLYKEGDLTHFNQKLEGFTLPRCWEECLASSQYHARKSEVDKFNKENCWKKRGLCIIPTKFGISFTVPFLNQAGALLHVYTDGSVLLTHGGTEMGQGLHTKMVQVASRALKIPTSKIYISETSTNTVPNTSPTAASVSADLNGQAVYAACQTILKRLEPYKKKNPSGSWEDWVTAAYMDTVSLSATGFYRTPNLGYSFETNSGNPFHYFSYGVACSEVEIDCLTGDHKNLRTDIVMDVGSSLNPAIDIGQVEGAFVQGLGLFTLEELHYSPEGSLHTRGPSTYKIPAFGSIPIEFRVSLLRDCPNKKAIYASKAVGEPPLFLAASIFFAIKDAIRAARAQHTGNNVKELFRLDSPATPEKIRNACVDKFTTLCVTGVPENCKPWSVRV

With `O=c1c2ccccc2[nH]c(=S)n1CCCCCO` as the molecule, how does the IC50 (Myeloperoxidase; read-out: IC50) read?
The IC50 was over 40 µM.

And the IC50 [1]?
The IC50 was “Not Active”.

Which IC50 (Myeloperoxidase; read-out: IC50) does the source give for `CN1CCN(CCCn2c(=S)[nH]c3ccccc3c2=O)CC1` here?
Its IC50 is 1.4 µM.

And the IC50 [1]?
Its IC50 is “Not Active”.

With `O=C(Nn1c(=S)[nH]c2ccc(F)cc2c1=O)c1cccc(F)c1` as the molecule, how does the inhibition (Armoracia rusticana) read?
Its inhibition is “inactive”.

Which IC50 (Myeloperoxidase; read-out: IC50) does the source give for `CN(C)CCCCCn1c(=O)[nH]c2ccccc2c1=O` here?
Its IC50 is 10 µM.

And the IC50 [1]?
The IC50 was “Not Active”.

Which results are given for `CCN(CC)CCn1c(=S)[nH]c2ccccc2c1=O`?
IC50 (Myeloperoxidase; read-out: IC50): 1.6 µM; IC50 [1]: Not Active

Which IC50 (Myeloperoxidase; read-out: IC50) does the source give for `CN(C)CCn1c(=S)[nH]c2ccccc2c1=O` here?
Its IC50 is 1.7 µM.

What about the IC50 [1] of the same molecule?
Its IC50 is “Not Active”.

What does the source list for `CN(C)CCCn1c(=O)[nH]c2ccccc2c1=O`?
IC50 (Myeloperoxidase): Not Active; IC50 [1]: Not Active

Which results are given for `CN(C)CCCCCCn1c(=S)[nH]c2ccc(F)cc2c1=O`?
Emax [2]: 35%; IC50 (Myeloperoxidase; read-out: IC50): > 20 µM; IC50 ([1]; read-out: IC50): 18 µM

For `CCn1c(=S)[nH]c2ccc(F)cc2c1=O`, which IC50 (Myeloperoxidase; read-out: IC50) is on record?
The IC50 was 15 µM.

And the IC50 [1]?
Its IC50 is “Not Active”.

What does the source list for `CC(C)n1c(=S)[nH]c2cc3c(cc2c1=O)OCCO3`?
Emax [2]: 60%; IC50 (Myeloperoxidase; read-out: IC50): > 20 µM; IC50 ([1]; read-out: IC50): 4.5 µM

Which IC50 (Myeloperoxidase; read-out: IC50) does the source give for `O=C(Nn1c(=S)[nH]c2cc3c(cc2c1=O)OCCO3)c1ccc(C(F)(F)F)cc1` here?
The IC50 was 0.3 µM.

And the IC50 [1]?
The IC50 was “Not Active”.

What does the source list for `CN(C)CCCn1c(=S)[nH]c2cc(Cl)ccc2c1=O`?
Emax [2]: 50%; IC50 (Myeloperoxidase; read-out: IC50): 8 µM; IC50 ([1]; read-out: IC50): 4 µM

For `O=C(NO)c1ccccc1O`, which inhibition [3] is on record?
The inhibition was “Active”.

Which IC50 (Myeloperoxidase; read-out: IC50) does the source give for `CN(C)CCCn1c(=S)[nH]c2cc(F)c(F)cc2c1=O.Cl` here?
Its IC50 is 1.2 µM.

What about the IC50 [1] of the same molecule?
Its IC50 is “Not Active”.

What does the source list for `O=c1c2ccccc2[nH]c(=S)n1CCN1CCCCC1`?
IC50 (Myeloperoxidase; read-out: IC50): 0.4 µM; IC50 [1]: Not Active

Which inhibition [4] does the source give for `NNC(=O)c1ccc(N)cc1` here?
Its inhibition is “Active”.

What does the source list for `CN(C)CCCn1c(=S)[nH]c2ccccc2c1=O`?
Emax [2]: 20%; IC50 (Myeloperoxidase; read-out: IC50): 1.3 µM; IC50 ([1]; read-out: IC50): 20 µM

What does the source list for `CN(C)CCCn1c(=S)[nH]c2ccc(F)cc2c1=O.Cl`?
IC50 (Myeloperoxidase; read-out: IC50): 0.6 µM; IC50 [1]: Not Active

With `CN(C)CCCn1c(=S)[nH]c2c(Cl)cc(Cl)cc2c1=O` as the molecule, how does the IC50 (Myeloperoxidase; read-out: IC50) read?
Its IC50 is over 20 µM.

And the IC50 [1]?
The IC50 was “Not Active”.

For `CN(C)CCCn1c(=S)[nH]c2ccc(Cl)cc2c1=O.Cl`, which Emax [2] is on record?
The Emax was 71%.

What about the inhibition (Armoracia rusticana) of the same molecule?
Its inhibition is “inactive”.

What about the solubility kinetic [5] of the same molecule?
Its solubility kinetic is 90 µg/mL.

What about the IC50 (Myeloperoxidase; read-out: IC50) of the same molecule?
The IC50 was 0.8 µM.

And the IC50 ([1]; read-out: IC50)?
The IC50 was 15 µM.

With `CN(C)CCCCn1c(=O)[nH]c2ccccc2c1=O` as the molecule, how does the IC50 (Myeloperoxidase; read-out: IC50) read?
The IC50 was 10 µM.

What about the IC50 [1] of the same molecule?
Its IC50 is “Not Active”.
